Results reported in ChEMBL document CHEMBL3046181 (Molecules, 2013).

What was measured:
[1] = system: Triticum aestivum; experiment: Post-emergent herbicidal activity against Triticum vulgare var. Salamanca (wheat) assessed as dry biomass at 60 uM after 14 days relative to control; format: functional
In short: (§1)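 Plants were grown 18 days in a greenhouse, then sprayed with compound dissolved in MeOH with Tween 20 and maize oil. Controls were sprayed with distilled water containing the same MeOH, Tween 20 and maize oil. Dry biomass of all leaves was weighed 14 days after spraying, and differences from control were judged by Student's t-test (p < 0.05).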

[2] = system: Trifolium alexandrinum; experiment: Post-emergent herbicidal activity against Trifolium alexandrinum assessed as dry biomass at 40 uM after 14 days relative to control; format: functional; in short: as §1
[3] = system: Lolium multiflorum; experiment: Post-emergent herbicidal activity against Lolium multiflorum (Italian ryegrass) assessed as dry biomass at 20 uM after 14 days relative to control; format: functional; in short: as §1
[4] = system: Trifolium alexandrinum; experiment: Post-emergent herbicidal activity against Trifolium alexandrinum assessed as dry biomass at 20 uM after 14 days relative to control; format: functional; in short: as §1
[5] = system: Physalis ixocarpa; experiment: Post-emergent herbicidal activity against Physalis ixocarpa assessed as dry biomass at 20 uM after 14 days relative to control; format: functional; in short: as §1
[6] = system: Physalis ixocarpa; experiment: Post-emergent herbicidal activity against Physalis ixocarpa assessed as dry biomass at 40 uM after 14 days relative to control; format: functional; in short: as §1
[7] = system: Physalis ixocarpa; experiment: Post-emergent herbicidal activity against Physalis ixocarpa assessed as dry biomass at 60 uM after 14 days relative to control; format: functional; in short: as §1
[8] = system: Lolium multiflorum; experiment: Post-emergent herbicidal activity against Lolium multiflorum (Italian ryegrass) assessed as dry biomass at 60 uM after 14 days relative to control; format: functional; in short: as §1
[9] = system: Triticum aestivum; experiment: Post-emergent herbicidal activity against Triticum vulgare var. Salamanca (wheat) assessed as dry biomass at 40 uM after 14 days relative to control; format: functional; in short: as §1
[10] = system: Lolium multiflorum; experiment: Post-emergent herbicidal activity against Lolium multiflorum (Italian ryegrass) assessed as dry biomass at 40 uM after 14 days relative to control; format: functional; in short: as §1
[11] = system: Trifolium alexandrinum; experiment: Post-emergent herbicidal activity against Trifolium alexandrinum assessed as dry biomass at 60 uM after 14 days relative to control; format: functional; in short: as §1
[12] = system: Triticum aestivum; experiment: Post-emergent herbicidal activity against Triticum vulgare var. Salamanca (wheat) assessed as dry biomass at 20 uM after 14 days relative to control; format: functional; in short: as §1
[13] = Inhibition of mitochondrial complex 1 in Homo sapiens (human) T47D cells by Clark's electrode method; format: cell-based
[14] = system: Triticum aestivum; experiment: Herbicidal activity against Triticum vulgare var. Salamanca (wheat) assessed as inhibition of seed respiration after 72 hr by Clark's electrode method; format: functional, organism-based
In short: (§2)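 Seeds were imbibed in 10 mL water in Petri dishes with compound at 10–50 μM, as in the germination set-up. O2 uptake was measured after 5, 24, 48 and 72 h with an oxygen electrode, where O2-reduction current was converted to voltage. Consumption rate was calculated, with replicates as mean ± S.E. IC50 came from probit analysis.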

[15] = system: Lolium multiflorum; experiment: Herbicidal activity against Lolium multiflorum (Italian ryegrass) assessed as inhibition of seed respiration after 5 to 72 hr by Clark's electrode method; format: functional, organism-based
In short: (§3)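 Seeds imbibed in 10 mL water on filter paper in Petri dishes, with compound at 10–50 μM (dissolved in MeOH, final MeOH under 1%); controls received the same water and MeOH. O2 uptake was measured polarographically after 5, 24, 48 and 72 h of imbibition, and consumption rate was calculated. IC50 at 72 h was derived by probit/linear regression. Replicate experiments, means ± S.E.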

[16] = system: Triticum aestivum; experiment: Herbicidal activity against Triticum vulgare var. Salamanca (wheat) assessed as inhibition of seed germination after 4 days; details: 96 h
[17] = system: Lolium multiflorum; experiment: Herbicidal activity against Lolium multiflorum (Italian ryegrass) assessed as inhibition of seed respiration after 72 hr by Clark's electrode method; format: functional, organism-based; in short: as §2
[18] = system: Spinacia oleracea; experiment: Inhibition of hill reaction in Spinacia oleracea (spinach) chloroplast; format: functional
[19] = system: Triticum aestivum; experiment: Herbicidal activity against Triticum vulgare var. Salamanca (wheat) assessed as inhibition of shoot elongation after 4 days; details: 96 h
[20] = system: Trifolium alexandrinum; experiment: Herbicidal activity against Trifolium alexandrinum assessed as inhibition of seed germination after 5 days; details: 120 h
[21] = system: Triticum aestivum; experiment: Herbicidal activity against Triticum vulgare var. Salamanca (wheat) assessed as inhibition of seed respiration after 5 to 72 hr by Clark's electrode method; format: functional, organism-based; in short: as §3
[22] = system: Triticum aestivum; experiment: Herbicidal activity against Triticum vulgare var. Salamanca (wheat) assessed as inhibition of root elongation after 4 days; details: 96 h
[23] = system: Physalis ixocarpa; experiment: Herbicidal activity against Physalis ixocarpa assessed as inhibition of shoot elongation after 5 days; details: 120 h
[24] = system: Physalis ixocarpa; experiment: Herbicidal activity against Physalis ixocarpa assessed as inhibition of seed respiration after 5 to 72 hr by Clark's electrode method; format: functional, organism-based; in short: as §3
[25] = system: Lolium multiflorum; experiment: Herbicidal activity against Lolium multiflorum (Italian ryegrass) assessed as inhibition of shoot elongation after 5 days; details: 120 h
[26] = system: Trifolium alexandrinum; experiment: Herbicidal activity against Trifolium alexandrinum assessed as inhibition of shoot elongation after 5 days; details: 120 h
[27] = system: Physalis ixocarpa; experiment: Herbicidal activity against Physalis ixocarpa assessed as inhibition of seed respiration after 72 hr by Clark's electrode method; format: functional, organism-based; in short: as §2
[28] = system: Lolium multiflorum; experiment: Herbicidal activity against Lolium multiflorum (Italian ryegrass) assessed as inhibition of root elongation after 5 days; details: 120 h
[29] = system: Trifolium alexandrinum; experiment: Herbicidal activity against Trifolium alexandrinum assessed as inhibition of seed respiration at 10 to 50 uM by Clark's electrode method; format: functional, organism-based; details: TDE = time-dependent effect; in short: as §3
[30] = system: Triticum aestivum; experiment: Herbicidal activity against Triticum vulgare var. Salamanca (wheat) assessed as inhibition of seed respiration at 10 to 50 uM by Clark's electrode method; format: functional, organism-based; details: TDE = time-dependent effect; in short: as §3
[31] = system: Lolium multiflorum; experiment: Herbicidal activity against Lolium multiflorum (Italian ryegrass) assessed as inhibition of seed respiration at 10 to 50 uM by Clark's electrode method; format: functional, organism-based; details: TDE = time-dependent effect; in short: as §3
[32] = system: Physalis ixocarpa; experiment: Herbicidal activity against Physalis ixocarpa assessed as inhibition of seed germination after 5 days; details: 120 h
[33] = system: Physalis ixocarpa; experiment: Herbicidal activity against Physalis ixocarpa assessed as inhibition of root elongation after 5 days; details: 120 h
[34] = system: Trifolium alexandrinum; experiment: Herbicidal activity against Trifolium alexandrinum assessed as inhibition of root elongation after 5 days; details: 120 h
[35] = system: Spinacia oleracea; experiment: Inhibition of light reaction of photosynthesis in Spinacia oleracea (spinach) chloroplast; format: functional
[36] = system: Physalis ixocarpa; experiment: Herbicidal activity against Physalis ixocarpa assessed as inhibition of seed germination at 50 uM after 5 days; format: functional; details: 120 h
In short: (§4)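 Seeds were placed on filter paper in Petri dishes (20 seeds for T. vulgare) and wetted with deionized water or test solution. Compound was given in MeOH at under 1%, and controls held matching MeOH. Three replicate experiments were run. Germination was scored as 1 mm root extrusion, and root and shoot length were measured on all germinated seeds. Student's t-test was used, and IC50 values came from probit analysis.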

[37] = system: Trifolium alexandrinum; experiment: Herbicidal activity against Trifolium alexandrinum assessed as inhibition of seed respiration after 5 to 72 hr by Clark's electrode method; format: functional, organism-based; in short: as §3
[38] = system: Physalis ixocarpa; experiment: Herbicidal activity against Physalis ixocarpa assessed as inhibition of seed respiration at 10 to 50 uM by Clark's electrode method; format: functional, organism-based; details: TDE = time-dependent effect; in short: as §3
[39] = system: Lolium multiflorum; experiment: Herbicidal activity against Lolium multiflorum (Italian ryegrass) assessed as inhibition of seed germination at 50 uM after 5 days; format: functional; details: 120 h; in short: as §4
[40] = system: Trifolium alexandrinum; experiment: Herbicidal activity against Trifolium alexandrinum assessed as inhibition of seed respiration after 72 hr by Clark's electrode method; format: functional, organism-based; in short: as §2
[41] = system: Lolium multiflorum; experiment: Herbicidal activity against Lolium multiflorum (Italian ryegrass) assessed as inhibition of seed germination after 5 days; details: 120 h

Question: Which results are given for `C[n+]1ccc(-c2cc[n+](C)cc2)cc1.[Cl-].[Cl-]` [PARAQUAT DICHLORIDE]?
Answer: Activity [1]: 67%; Activity [2]: 59%; Activity [3]: 97%; Activity [4]: 67%; Activity [5]: 96%; Activity [6]: 100%; Activity [7]: 84%; Activity [8]: 32%; Activity [9]: 67%; Activity [10]: 54%; Activity [11]: 57%; Activity [12]: 83%

Question: With `CC(C)(O)[C@H]1CC[C@](C)([C@@H](O)CC[C@](C)(O)[C@H]2CC[C@H]3O[C@@H]([C@]4(C)CC[C@@H](Br)C(C)(C)O4)CC[C@]3(C)O2)O1` [THYRSIFEROL] as the compound, how does the IC50 [13] read?
Answer: 3 µM

Question: Which Activity [1] does the source give for `CCCCC[C@H]1CCCCCCCCCC(=O)O[C@H]2[C@H](O)[C@@H](CO)O[C@@H](O[C@H]3[C@H](O1)O[C@H](C)[C@H](O)[C@@H]3O)[C@@H]2O[C@@H]1O[C@@H](C)[C@H](OC(=O)[C@@H](C)CC)[C@@H](O[C@@H]2O[C@@H](C)[C@H](O)[C@@H](O)[C@H]2O)[C@H]1OC(=O)[C@@H](C)CC` [TRICOLORIN A] here?
Answer: 67%

Question: And the Activity [2]?
Answer: 83%

Question: And the IC50 [14]?
Answer: 25.7 µM

Question: And the inhibition [15]?
Answer: Dose-dependent effect

Question: What about the IC50 [16] of the same compound?
Answer: 25.7 µM

Question: And the IC50 [17]?
Answer: 8 µM

Question: And the IC50 [18]?
Answer: 5 µM

Question: What about the IC50 [19] of the same compound?
Answer: 8.5 µM

Question: What about the Activity [3] of the same compound?
Answer: 91%

Question: What about the Activity [4] of the same compound?
Answer: 87%

Question: And the Activity [5]?
Answer: 104%

Question: What about the IC50 [20] of the same compound?
Answer: 16 µM

Question: What about the inhibition [21] of the same compound?
Answer: Dose-dependent effect

Question: And the IC50 [22]?
Answer: 24.1 µM

Question: What about the IC50 [23] of the same compound?
Answer: 12.7 µM

Question: What about the inhibition [24] of the same compound?
Answer: Dose-dependent effect

Question: What about the IC50 [25] of the same compound?
Answer: 12.3 µM

Question: What about the IC50 [26] of the same compound?
Answer: 12.7 µM

Question: And the IC50 [27]?
Answer: 11.7 µM

Question: And the Activity [6]?
Answer: 84%

Question: And the IC50 [28]?
Answer: 15.3 µM

Question: What about the inhibition [29] of the same compound?
Answer: tde

Question: What about the Activity [7] of the same compound?
Answer: 78%

Question: What about the inhibition [30] of the same compound?
Answer: tde

Question: What about the inhibition [31] of the same compound?
Answer: tde

Question: And the IC50 [32]?
Answer: 13.8 µM

Question: And the IC50 [33]?
Answer: 13.8 µM

Question: What about the IC50 [34] of the same compound?
Answer: 18 µM

Question: What about the Activity [8] of the same compound?
Answer: 38%

Question: And the UC50 [35]?
Answer: 0.33 µM

Question: What about the Activity [9] of the same compound?
Answer: 78%

Question: What about the Activity [10] of the same compound?
Answer: 53%

Question: And the inhibition at 50 µM [36]?
Answer: 100%

Question: What about the Activity [11] of the same compound?
Answer: 63%

Question: What about the inhibition [37] of the same compound?
Answer: Dose-dependent effect

Question: What about the inhibition [38] of the same compound?
Answer: tde

Question: And the inhibition at 50 µM [39]?
Answer: 100%

Question: What about the Activity [12] of the same compound?
Answer: 82%

Question: What about the IC50 [40] of the same compound?
Answer: 22.6 µM

Question: And the IC50 [41]?
Answer: 16.1 µM
